Laboratory results published in ChEMBL document CHEMBL1149778, “Synthesis of some novel 2,4-disubstituted thiazoles as possible antimicrobial agents” (2008).
≈ marks a conversion by molar mass, not a printed value.

Experiments:
[1] = system: Aspergillus fumigatus; test: Antifungal activity against Aspergillus fumigatus NCIM No.902 assessed as zone of inhibition by serial plate dilution method; type: functional
Procedure, shortened: (§1)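 Sabouraud agar (peptone, D-glucose, agar; pH 5.7), 20 ml per dish, lawned with a saline spore suspension from a loopful of fungus. Excess decanted, plates dried 1 h at 37 °C. Wells punched and compounds in DMSO added, DMSO as control. Triplicate plates, 37 °C for 3-4 days; inhibition-zone diameter measured.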

[2] = system: Bacillus subtilis; test: Antibacterial activity against Bacillus subtilis assessed as zone of inhibition after 16 to 18 hrs by serial plate dilution method; type: functional
Procedure, shortened: (§2)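 Agar well diffusion: 20 ml agar per dish seeded with bacterial suspension, excess decanted, dishes held 1 h at 37 °C. Wells punched, compounds in DMSO added at their MIC levels, DMSO wells as control. Zone of inhibition measured.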

[3] = system: Trichophyton mentagrophytes; test: Antifungal activity against Trichophyton mentagrophytes by serial plate dilution method; type: functional
[4] = system: Bacillus subtilis; test: Antibacterial activity against Bacillus subtilis after 16 to 18 hrs by serial plate dilution method; type: functional
Procedure, shortened: (§3)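 MIC by broth serial dilution: compound serially diluted in Mueller-Hinton broth, tubes adjusted to […] with phosphate buffer. Standardized bacterial suspension inoculated, incubated 16-18 h at 37 °C. MIC read as the lowest concentration with no visible growth.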

[5] = system: Pseudomonas aeruginosa; test: Antibacterial activity against Pseudomonas aeruginosa ATTC 27853 assessed as zone of inhibition after 16 to 18 hrs by serial plate dilution method; type: functional, ATCC27853; procedure, shortened: as §2
[6] = system: Staphylococcus aureus; test: Antibacterial activity against Staphylococcus aureus ATTC 25923 assessed as zone of inhibition after 16 to 18 hrs by serial plate dilution method; type: functional; procedure, shortened: as §2
[7] = system: Talaromyces marneffei; test: Antifungal activity against Penicillium marneffei by serial plate dilution method; type: functional
[8] = system: Trichophyton mentagrophytes; test: Antifungal activity against Trichophyton mentagrophytes assessed as zone of inhibition by serial plate dilution method; type: functional; procedure, shortened: as §1
[9] = system: Escherichia coli; test: Antibacterial activity against Escherichia coli ATTC 25922 assessed as zone of inhibition after 16 to 18 hrs by serial plate dilution method; type: functional, ATCC25922; procedure, shortened: as §2
[10] = system: Aspergillus flavus; test: Antifungal activity against Aspergillus flavus NCIM No.524 by serial plate dilution method; type: functional
[11] = system: Escherichia coli; test: Antibacterial activity against Escherichia coli ATTC 25922 after 16 to 18 hrs by serial plate dilution method; type: functional; details: ATCC25922; procedure, shortened: as §3
[12] = system: Aspergillus flavus; test: Antifungal activity against Aspergillus flavus NCIM No.524 assessed as zone of inhibition by serial plate dilution method; type: functional; procedure, shortened: as §1
[13] = system: Pseudomonas aeruginosa; test: Antibacterial activity against Pseudomonas aeruginosa ATTC 27853 after 16 to 18 hrs by serial plate dilution method; type: functional; details: ATCC27853; procedure, shortened: as §3
[14] = system: Talaromyces marneffei; test: Antifungal activity against Penicillium marneffei assessed as zone of inhibition by serial plate dilution method; type: functional; procedure, shortened: as §1
[15] = system: Aspergillus fumigatus; test: Antifungal activity against Aspergillus fumigatus NCIM No.902 by serial plate dilution method; type: functional
[16] = system: Staphylococcus aureus; test: Antibacterial activity against Staphylococcus aureus ATTC 25923 after 16 to 18 hrs by serial plate dilution method; type: functional; procedure, shortened: as §3

Row | SMILES | MIC [3] [µg/mL] | MIC [4] [µg/mL] | MIC [7] [µg/mL] | MIC [10] [µg/mL] | MIC [11] [µg/mL] | MIC [13] [µg/mL] | MIC [15] [µg/mL] | MIC [16] [µg/mL] | inhibition zone (IZ) [1] [mm] | inhibition zone (IZ) [2] [mm] | inhibition zone (IZ) [5] [mm] | inhibition zone (IZ) [6] [mm] | inhibition zone (IZ) [8] [mm] | inhibition zone (IZ) [9] [mm] | inhibition zone (IZ) [12] [mm] | inhibition zone (IZ) [14] [mm]
1 | Cc1cc(C)nc(SCc2csc(-c3cc(Cl)cc(Cl)c3Cl)n2)n1 | 25 (≈ 60 µM) | 6.25 (≈ 15 µM) | 6.25 (≈ 15 µM) | 6.25 (≈ 15 µM) | 6.25 (≈ 15 µM) | 6.25 (≈ 15 µM) | 25 (≈ 60 µM) | 6.25 (≈ 15 µM) | <10 | 16 | 16 | 16 | <10 | 16 | 16 | 16
2 | O=[N+]([O-])c1ccc(-c2csc(-c3cc(Cl)cc(Cl)c3Cl)n2)cc1 | 25 (≈ 64.8 µM) | 25 (≈ 64.8 µM) | 25 (≈ 64.8 µM) | 12.5 (≈ 32.4 µM) | 6.25 (≈ 16.2 µM) | 6.25 (≈ 16.2 µM) | 12.5 (≈ 32.4 µM) | 12.5 (≈ 32.4 µM) | 11 | <10 | 16 | 11 | <10 | 16 | 11 | <10
3 | O=[N+]([O-])c1ccc(-c2csc(N/N=C/c3cc(Cl)cc(Cl)c3Cl)n2)cc1 | 25 (≈ 58.5 µM) | 6.25 (≈ 14.6 µM) | 25 (≈ 58.5 µM) | 25 (≈ 58.5 µM) | 25 (≈ 58.5 µM) | 25 (≈ 58.5 µM) | 25 (≈ 58.5 µM) | 6.25 (≈ 14.6 µM) | <10 | 16 | <10 | 16 | <10 | <10 | <10 | <10
4 | Clc1cc(Cl)c(Cl)c(-c2nc(CN3CCOCC3)cs2)c1 | 25 (≈ 68.7 µM) | 12.5 (≈ 34.4 µM) | 12.5 (≈ 34.4 µM) | 25 (≈ 68.7 µM) | 12.5 (≈ 34.4 µM) | 25 (≈ 68.7 µM) | 25 (≈ 68.7 µM) | 12.5 (≈ 34.4 µM) | <10 | 11 | <10 | 11 | <10 | 11 | <10 | 11
5 | NC(=O)c1cc(-c2csc(-c3cc(Cl)cc(Cl)c3Cl)n2)ccc1O | 25 (≈ 62.5 µM) | 6.25 (≈ 15.6 µM) | 6.25 (≈ 15.6 µM) | 6.25 (≈ 15.6 µM) | 6.25 (≈ 15.6 µM) | 6.25 (≈ 15.6 µM) | 25 (≈ 62.5 µM) | 6.25 (≈ 15.6 µM) | <10 | 16 | 16 | 16 | <10 | 16 | 16 | 16
6 | O=C(O)c1cn(C2CC2)c2cc(N3CCNCC3)c(F)cc2c1=O [CIPROFLOXACIN] | – | 1.56 (≈ 4.71 µM) | – | – | – | – | – | – | – | 21 | 16 | 16 | – | 16 | – | –
7 | Clc1cc(Cl)c(Cl)c(-c2nc(CN3CCCCC3)cs2)c1 | 25 (≈ 69.1 µM) | 6.25 (≈ 17.3 µM) | 25 (≈ 69.1 µM) | 25 (≈ 69.1 µM) | 25 (≈ 69.1 µM) | 12.5 (≈ 34.6 µM) | 25 (≈ 69.1 µM) | 6.25 (≈ 17.3 µM) | <10 | 16 | 11 | 16 | <10 | <10 | <10 | <10

More lines, in order of falling MIC [3], values ahead:

Row | MIC [3] [µg/mL] | MIC [4] [µg/mL] | MIC [7] [µg/mL] | MIC [10] [µg/mL] | MIC [11] [µg/mL] | MIC [13] [µg/mL] | MIC [15] [µg/mL] | MIC [16] [µg/mL] | SMILES | inhibition zone (IZ) [1] [mm] | inhibition zone (IZ) [2] [mm] | inhibition zone (IZ) [5] [mm] | inhibition zone (IZ) [6] [mm] | inhibition zone (IZ) [8] [mm] | inhibition zone (IZ) [9] [mm] | inhibition zone (IZ) [12] [mm] | inhibition zone (IZ) [14] [mm]
8 | 25 (≈ 67.4 µM) | 12.5 (≈ 33.7 µM) | 25 (≈ 67.4 µM) | 25 (≈ 67.4 µM) | 6.25 (≈ 16.9 µM) | 12.5 (≈ 33.7 µM) | 25 (≈ 67.4 µM) | 12.5 (≈ 33.7 µM) | COc1ccc(-c2csc(-c3cc(Cl)cc(Cl)c3Cl)n2)cc1 | <10 | 11 | 11 | 11 | <10 | 16 | <10 | <10
9 | 12.5 (≈ 28.3 µM) | 6.25 (≈ 14.1 µM) | 12.5 (≈ 28.3 µM) | 12.5 (≈ 28.3 µM) | 6.25 (≈ 14.1 µM) | 6.25 (≈ 14.1 µM) | 12.5 (≈ 28.3 µM) | 6.25 (≈ 14.1 µM) | NC(=O)c1cc(-c2csc(N/N=C/c3cc(Cl)cc(Cl)c3Cl)n2)ccc1O | 11 | 16 | 16 | 16 | 11 | 16 | 11 | 11
10 | 12.5 (≈ 32.3 µM) | 6.25 (≈ 16.2 µM) | 25 (≈ 64.6 µM) | 12.5 (≈ 32.3 µM) | 6.25 (≈ 16.2 µM) | 6.25 (≈ 16.2 µM) | 12.5 (≈ 32.3 µM) | 6.25 (≈ 16.2 µM) | CSc1ccc(-c2csc(-c3cc(Cl)cc(Cl)c3Cl)n2)cc1 | 11 | 16 | 16 | 16 | 11 | 16 | 11 | <10
11 | 6.25 (≈ 16.7 µM) | 25 (≈ 66.6 µM) | 25 (≈ 66.6 µM) | 25 (≈ 66.6 µM) | 6.25 (≈ 16.7 µM) | 6.25 (≈ 16.7 µM) | 6.25 (≈ 16.7 µM) | 12.5 (≈ 33.3 µM) | Clc1ccc(-c2csc(-c3cc(Cl)cc(Cl)c3Cl)n2)cc1 | 16 | <10 | 16 | 11 | 16 | 16 | <10 | <10
12 | 6.25 (≈ 18.3 µM) | 12.5 (≈ 36.6 µM) | 6.25 (≈ 18.3 µM) | 6.25 (≈ 18.3 µM) | 12.5 (≈ 36.6 µM) | 25 (≈ 73.2 µM) | 6.25 (≈ 18.3 µM) | 12.5 (≈ 36.6 µM) | Clc1cc(Cl)c(Cl)c(-c2nc(-c3cccnc3)cs2)c1 | 16 | 11 | <10 | 11 | 16 | 11 | 16 | 16
13 | 6.25 (≈ 14.6 µM) | 6.25 (≈ 14.6 µM) | 25 (≈ 58.3 µM) | 25 (≈ 58.3 µM) | 6.25 (≈ 14.6 µM) | 6.25 (≈ 14.6 µM) | 6.25 (≈ 14.6 µM) | 6.25 (≈ 14.6 µM) | CSc1ccc(-c2csc(N/N=C/c3cc(Cl)cc(Cl)c3Cl)n2)cc1 | 16 | 16 | 16 | 16 | 16 | 16 | <10 | <10
14 | 6.25 (≈ 16.6 µM) | 6.25 (≈ 16.6 µM) | 25 (≈ 66.4 µM) | 25 (≈ 66.4 µM) | 6.25 (≈ 16.6 µM) | 6.25 (≈ 16.6 µM) | 6.25 (≈ 16.6 µM) | 6.25 (≈ 16.6 µM) | CN1CCN(Cc2csc(-c3cc(Cl)cc(Cl)c3Cl)n2)CC1 | 16 | 16 | 16 | 16 | 16 | 16 | <10 | <10
15 | 6.25 | – | 6.25 | 6.25 | – | – | 6.25 | – | Cc1cc(C2CCCCC2)n(O)c(=O)c1.NCCO [CICLOPIROX OLAMINE] | 16 | – | – | – | 16 | – | 16 | 16
16 | 6.25 (≈ 15 µM) | 12.5 (≈ 30 µM) | 6.25 (≈ 15 µM) | 6.25 (≈ 15 µM) | 25 (≈ 60 µM) | 12.5 (≈ 30 µM) | 6.25 (≈ 15 µM) | 12.5 (≈ 30 µM) | Clc1cc(Cl)c(Cl)c(-c2nc(-c3ccc(-c4ccccc4)cc3)cs2)c1 | 16 | 11 | 11 | 11 | 16 | <10 | 16 | 16
